From ChEMBL document CHEMBL4130550, “Antiproliferative Dimeric Aporphinoid Alkaloids from the Roots of Thalictrum cultratum” (J Nat Prod, 2017)

Legend:
HL-60 [1] = assay: Induction of mitochondrial membrane potential loss in human HL60 cells after 24 hrs by JC1 staining based flow cytometric method; format: functional, cell-based
HL-60 [2] = assay: Induction of apoptosis in human HL60 cells assessed as necrotic cells at 0.06 uM after 24 hrs by Annexin-V-APC/7-AAD staining based flow cytometric method (reference value: 0.44%); format: functional
How it was run: (§1)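 HL-60 are seeded overnight in six-well plates, then treated in triplicate with 0.06, 0.3 or 1.5 μM, or untreated, for 24 h. Cells are washed in PBS and taken up in annexin V binding buffer. Annexin V-APC is added for 15 min in the dark at 25 °C, and 7-AAD just before flow cytometry. Early apoptosis is annexin V-APC only; late apoptosis is annexin V-APC/7-AAD.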

HL-60 [3] = assay: Induction of apoptosis in human HL60 cells assessed as early apoptotic cells at 1.5 uM after 48 hrs by Annexin-V-FITC/propidium iodide staining based flow cytometric method (reference value: 2.8%); format: functional
HL-60 [4] = assay: Cell cycle arrest in human HL60 cells assessed as accumulation at G1 phase at 0.06 uM after 24 hrs by propidium iodide staining based flow cytometric method (reference value: 43.32%); format: functional
HL-60 [5] = assay: Induction of mitochondrial membrane potential loss in human HL60 cells assessed as intact mitochondrial membrane potential at 0.3 uM after 24 hrs by JC1 staining based flow cytometric method (reference value: 99.42%); format: functional
HL-60 [6] = assay: Induction of apoptosis in human HL60 cells assessed as late apoptotic cells at 1.5 uM after 24 hrs by Annexin-V-FITC/propidium iodide staining based flow cytometric method (reference value: 2.53%); format: functional
HL-60 [7] = assay: Induction of mitochondrial membrane potential loss in human HL60 cells assessed as collapse of the mitochondrial membrane potential at 1.5 uM after 24 hrs by JC1 staining based flow cytometric method (reference value: 0.58%); format: functional
HL-60 [8] = assay: Induction of apoptosis in human HL60 cells assessed as early apoptotic cells at 1.5 uM after 24 hrs by Annexin-V-FITC/propidium iodide staining based flow cytometric method (reference value: 2.8%); format: functional
HL-60 [9] = assay: Induction of mitochondrial membrane potential loss in human HL60 cells assessed as intact mitochondrial membrane potential at 1.5 uM after 24 hrs by JC1 staining based flow cytometric method (reference value: 99.42%); format: functional
HL-60 [10] = assay: Induction of apoptosis in human HL60 cells after 24 hrs by Annexin-V-APC/7-AAD staining based flow cytometric method; format: functional, cell-based; how it was run: as §1
HL-60 [11] = assay: Induction of apoptosis in human HL60 cells assessed as live cells at 1.5 uM after 72 hrs by Annexin-V-FITC/propidium iodide staining based flow cytometric method (reference value: 94.19%); format: functional
HL-60 [12] = assay: Induction of apoptosis in human HL60 cells assessed as live cells at 0.06 uM after 24 hrs by Annexin-V-APC/7-AAD staining based flow cytometric method (reference value: 95.31%); format: functional; how it was run: as §1
HL-60 [13] = assay: Induction of apoptosis in human HL60 cells assessed as late apoptotic cells at 0.3 uM after 24 hrs by Annexin-V-APC/7-AAD staining based flow cytometric method (reference value: 1.99%); format: functional; how it was run: as §1
HL-60 [14] = assay: Induction of apoptosis in human HL60 cells assessed as necrotic cells at 1.5 uM after 72 hrs by Annexin-V-FITC/propidium iodide staining based flow cytometric method (reference value: 0.47%); format: functional
HL-60 [15] = assay: Cell cycle arrest in human HL60 cells assessed as accumulation at S phase at 1.5 uM after 24 hrs by propidium iodide staining based flow cytometric method (reference value: 25.75%); format: functional
HL-60 [16] = assay: Induction of apoptosis in human HL60 cells assessed as late apoptotic cells at 0.06 uM after 24 hrs by Annexin-V-APC/7-AAD staining based flow cytometric method (reference value: 1.99%); format: functional; how it was run: as §1
HL-60 [17] = assay: Induction of apoptosis in human HL60 cells assessed as early apoptotic cells at 1.5 uM after 24 hrs by Annexin-V-APC/7-AAD staining based flow cytometric method (reference value: 2.26%); format: functional; how it was run: as §1
HL-60 [18] = assay: Induction of apoptosis in human HL60 cells assessed as late apoptotic cells at 1.5 uM after 72 hrs by Annexin-V-FITC/propidium iodide staining based flow cytometric method (reference value: 2.53%); format: functional
HL-60 [19] = assay: Induction of mitochondrial membrane potential loss in human HL60 cells assessed as collapse of the mitochondrial membrane potential at 0.3 uM after 24 hrs by JC1 staining based flow cytometric method (reference value: 0.58%); format: functional
HL-60 [20] = assay: Cell cycle arrest in human HL60 cells assessed as accumulation at S phase at 0.06 uM after 24 hrs by propidium iodide staining based flow cytometric method (reference value: 25.75%); format: functional
HL-60 [21] = assay: Induction of apoptosis in human HL60 cells assessed as early apoptotic cells at 1.5 uM after 72 hrs by Annexin-V-FITC/propidium iodide staining based flow cytometric method (reference value: 2.8%); format: functional
HL-60 [22] = assay: Induction of apoptosis in human HL60 cells assessed as early apoptotic cells at 0.06 uM after 24 hrs by Annexin-V-APC/7-AAD staining based flow cytometric method (reference value: 2.26%); format: functional; how it was run: as §1
HL-60 [23] = assay: Induction of apoptosis in human HL60 cells assessed as live cells at 1.5 uM after 24 hrs by Annexin-V-FITC/propidium iodide staining based flow cytometric method (reference value: 94.19%); format: functional
HL-60 [24] = assay: Induction of apoptosis in human HL60 cells assessed as early apoptotic cells at 0.3 uM after 24 hrs by Annexin-V-APC/7-AAD staining based flow cytometric method (reference value: 2.26%); format: functional; how it was run: as §1
HL-60 [25] = assay: Induction of apoptosis in human HL60 cells assessed as live cells at 0.3 uM after 24 hrs by Annexin-V-APC/7-AAD staining based flow cytometric method (reference value: 95.31%); format: functional; how it was run: as §1
HL-60 [26] = assay: Induction of apoptosis in human HL60 cells assessed as necrotic cells at 1.5 uM after 24 hrs by Annexin-V-APC/7-AAD staining based flow cytometric method (reference value: 0.44%); format: functional; how it was run: as §1
HL-60 [27] = assay: Cell cycle arrest in human HL60 cells assessed as accumulation at G2 phase at 0.3 uM after 24 hrs by propidium iodide staining based flow cytometric method (reference value: 30.93%); format: functional
HL-60 [28] = assay: Induction of mitochondrial membrane potential loss in human HL60 cells assessed as collapse of the mitochondrial membrane potential at 0.06 uM after 24 hrs by JC1 staining based flow cytometric method (reference value: 0.58%); format: functional
HL-60 [29] = assay: Antiproliferative activity against human HL60 cells after 72 hrs by tryphan blue staining based hematocytometric method; format: functional, cell-based; details: HL-60, 72 h
How it was run: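 HL-60 (ATCC) in RPMI-1640 with 10% heat-inactivated FBS, 1 mM glutamine and penicillin/streptomycin, 37 °C, 5% CO2. Cells at 4.5 × 10^4 cells/mL are exposed to a concentration gradient (DMSO stock diluted in absolute EtOH) for 72 h. Trypan blue is added and total cells are counted on a hematocytometer. IC50 is the mean of three parallel experiments. Negative reference is 0.1% DMSO.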

HL-60 [30] = assay: Induction of apoptosis in human HL60 cells assessed as necrotic cells at 1.5 uM after 48 hrs by Annexin-V-FITC/propidium iodide staining based flow cytometric method (reference value: 0.47%); format: functional

In the case of COc1cc2c(c(Oc3ccc(C[C@H]4c5cc(OC)c6c(c5CCN4C)OCO6)cc3)c1OC)C[C@H]1c3c(c(OC)c(OC)c(OC)c3-2)CCN1C, the Activity (HL-60 [1]) is reported as “Dose-dependent effect”, the Activity (HL-60 [2]) is reported as 3.77% and the Activity (HL-60 [3]) is reported as 28.78%. For the same molecule, the Activity (HL-60 [4]) was 44.01%, the Activity (HL-60 [5]) was 66.5% and the Activity (HL-60 [6]) was 8.92%. It also gave an Activity (HL-60 [7]) of 59.1%, an Activity (HL-60 [8]) of 14.79% and an Activity (HL-60 [9]) of 40.9%. For the same molecule, the Activity (HL-60 [10]) was “Dose-dependent effect”, the Activity (HL-60 [11]) was 36.09% and the Activity (HL-60 [12]) was 79.49%. For the same molecule, the Activity (HL-60 [13]) was 6.3%, the Activity (HL-60 [14]) was 0.79% and the Activity (HL-60 [15]) was 48.45%. The Activity (HL-60 [16]) was 8.18%, the Activity (HL-60 [17]) was 9% and the Activity (HL-60 [18]) was 31.66%. It also gave an Activity (HL-60 [19]) of 33.5%, an Activity (HL-60 [20]) of 31.66% and an Activity (HL-60 [21]) of 31.46%. The Activity (HL-60 [22]) was 8.57%, the Activity (HL-60 [23]) was 76.15% and the Activity (HL-60 [24]) was 22.76%. It also gave an Activity (HL-60 [25]) of 69.73%, an Activity (HL-60 [26]) of 7.28% and an Activity (HL-60 [27]) of 21.47%. For the same molecule, the Activity (HL-60 [28]) was 24.1%, the IC50 (HL-60 [29]) was 1080 nM and the Activity (HL-60 [30]) was 0.57%.
